Assay results taken from ChEMBL document CHEMBL1124071, “New human renin inhibitors containing an unnatural amino acid, norstatine” (J Med Chem, 1988).

Columns and labels:
Renin [1] = biological target: T1, Renin (Homo sapiens, UniProt P00797); assay: Inhibitory concentration against human renin
T1 sequence (P00797 whole entry): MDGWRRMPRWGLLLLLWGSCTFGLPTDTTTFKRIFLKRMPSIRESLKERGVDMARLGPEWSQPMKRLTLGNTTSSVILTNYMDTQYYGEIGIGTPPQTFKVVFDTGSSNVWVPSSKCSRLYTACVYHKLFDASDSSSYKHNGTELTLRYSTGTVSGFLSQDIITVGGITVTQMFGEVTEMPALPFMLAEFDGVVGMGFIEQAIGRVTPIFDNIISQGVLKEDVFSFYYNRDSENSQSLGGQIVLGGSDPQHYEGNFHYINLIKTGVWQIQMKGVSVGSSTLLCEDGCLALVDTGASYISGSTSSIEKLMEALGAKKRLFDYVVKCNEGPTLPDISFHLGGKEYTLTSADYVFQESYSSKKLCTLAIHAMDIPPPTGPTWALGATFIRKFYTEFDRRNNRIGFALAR

Renin (Canis familiaris) = assay: Inhibitory concentration was measured against plasma renin from dog
Renin [2] = biological target: T1, Renin; assay: Inhibitory concentration was measured against plasma renin from human; format: cell-free
Procedure, shortened: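 Human plasma containing EDTA-2Na (14 mM) and neomycin sulfate (0.3%) was mixed with 0.5 M phosphate buffer pH 7.0, Phe-Ala-Pro and inhibitor in DMSO. Incubation ran 60 min at 37 °C, then angiotensin I generated was quantified by radioimmunoassay. IC50 refers to inhibition of plasma renin activity.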

Renin [3] = biological target: T2, Renin (Rattus norvegicus, UniProt P08424); assay: Inhibitory concentration was measured against plasma renin from rat
T2 sequence (P08424 whole entry): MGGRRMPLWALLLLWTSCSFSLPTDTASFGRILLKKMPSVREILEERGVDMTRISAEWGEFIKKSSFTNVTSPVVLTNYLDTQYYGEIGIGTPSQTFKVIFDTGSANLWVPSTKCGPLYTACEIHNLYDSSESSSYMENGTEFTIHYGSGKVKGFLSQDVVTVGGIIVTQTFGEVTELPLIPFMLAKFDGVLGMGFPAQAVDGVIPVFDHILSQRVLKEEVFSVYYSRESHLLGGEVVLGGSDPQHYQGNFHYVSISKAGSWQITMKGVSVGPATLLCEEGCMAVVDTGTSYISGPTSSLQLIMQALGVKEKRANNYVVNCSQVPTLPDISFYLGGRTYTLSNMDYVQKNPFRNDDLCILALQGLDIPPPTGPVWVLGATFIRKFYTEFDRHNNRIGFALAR

Row | Structure (SMILES) | IC50 (Renin [1]) [nM] | IC50 (Renin (Canis familiaris)) [nM] | IC50 (Renin [2]) [nM] | IC50 (Renin [3]) [nM]
1 | CC(C)CC(NC(=O)C(Cc1c[nH]cn1)NC(=O)C(CC(=O)N1CCOCC1)Cc1cccc2ccccc12)C(O)C(=O)NC(C)C (stereo not given) | 130 | 1100 | 130 | 4400
2 | CC(C)CC(NC(=O)C(Cc1cnc[nH]1)NC(=O)C(CC(=O)N1CCOCC1)Cc1cccc2ccccc12)C(O)CC(=O)OC(C)C (stereo not given) | 180 | 350 | 66 | > 100000
3 | COC(=O)C(O)C(CC(C)C)NC(=O)C(Cc1c[nH]cn1)NC(=O)C(CC(=O)N(C)C)Cc1cccc2ccccc12 (stereo not given) | 78 | 640 | 25 | > 100000
4 | COC(=O)[C@@H](O)C(CC(C)C)NC(=O)C(Cc1c[nH]cn1)NC(=O)C(CC(=O)NCCc1ccccc1)Cc1cccc2ccccc12 (single isomer, unassigned; (+)) | 1300 | – | – | –
5 | COC(=O)[C@H](O)C(CC(C)C)NC(=O)C(Cc1cnc[nH]1)NC(=O)C(CC(=O)NCCc1ccccc1)Cc1cccc2ccccc12 (single isomer, unassigned; (+)) | 31 | – | 77 | –
6 | COC(=O)C(O)C(CC(C)C)NC(=O)C(Cc1c[nH]cn1)NC(=O)C(CC(=O)NCCc1ccccc1)Cc1cccc2ccccc12 (stereo in doubt) | 78 | 2100 | 90 | > 100000
7 | COC(=O)C(O)C(CC(C)C)NC(=O)C(Cc1c[nH]cn1)NC(=O)C(CC(=O)NCCc1ccccc1)Cc1cccc2ccccc12 (stereo in doubt; 12) | > 100000 | – | – | –
